Compound activity as filed in PubChem.
Rows were chosen to be rich in hits. Some 2.5% of all compounds tested hit in one or more screens of this group.
SIRT5 block – inhibitors of human sirtuin-5 desuccinylase. hit rate 1.1% among 330,000. Purified SirT5, succinyl-peptide AMC, trypsin-coupled fluorescence. inhibition, % at 15 µM; in the data active = inhibition above about 15%
Target sequence (Q9NXA8 whole entry, looked up): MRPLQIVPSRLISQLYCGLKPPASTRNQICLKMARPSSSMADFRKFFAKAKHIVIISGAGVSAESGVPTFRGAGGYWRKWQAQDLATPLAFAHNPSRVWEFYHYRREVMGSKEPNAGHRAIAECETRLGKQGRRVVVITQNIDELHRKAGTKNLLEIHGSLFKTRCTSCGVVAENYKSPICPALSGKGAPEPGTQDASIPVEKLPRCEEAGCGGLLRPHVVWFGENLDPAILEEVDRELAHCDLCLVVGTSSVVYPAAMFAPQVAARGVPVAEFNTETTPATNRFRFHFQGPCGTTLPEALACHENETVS
S100A4 inh HTS – inhibitors of human S100A4 binding to myosin IIA peptide. inhibition, % at 10.7 µM. hit rate 0.14% among 360,000. P26447. S100A4/TAMRA-MyoIIA peptide fluorescence polarization. AID 652163;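 active = mean inhibition of at least 70% across replicates, with every replicate also reaching that level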
Target sequence (P26447 whole entry, looked up): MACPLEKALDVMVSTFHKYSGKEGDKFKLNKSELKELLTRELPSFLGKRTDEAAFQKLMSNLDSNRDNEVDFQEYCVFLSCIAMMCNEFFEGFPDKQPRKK
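assay system = human S100A4 monomer with TAMRA-labelled myosin IIA peptide | also added = labelled myosin peptide probe, 5 nM | incubation = 5 min between mix addition and reading | control set = DMSO and TFP controls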
E-sel inducer – induces E-selectin expression in human endothelial cells; AID 686992; HUVEC E-selectin immunofluorescence imaging; normalized: neutral wells 0, TNF-alpha wells 100; activation, % at 7.58 µM; P16581; hit rate 0.37% among 260,000;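 active = mean E-selectin-positive cell signal at least 10% of the positive control, reached in at least 60% of replicates, without over 20% cell loss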
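Read-out basis: % PE-positive cells; Test system: HUVEC primary endothelial cells; Technique: immunofluorescence imaging; Dosing: single-point compound dose.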
miR-122 sensor – inhibitors of miR-122 in Huh7 cells; hit rate 0.3% among 340,000; AID 602342; Huh7 miR-122 Renilla luciferase sensor, 48 h; neutral wells = 0, positive control = 100; activation (reporter increase), % at 12.5 µM;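 active = mean replicate activation score at least 90 and every replicate individually at or above 90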;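 also: higher luciferase means less miR-122 activity so hits act as miR-122 inhibitors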
FGF22 binding – FGF22 (human) thermal shift binding. activity (Tm shift, normalised), % at 9.99 µM. hit rate 1.5% among 340,000. Q9HCT0. AID 651658. recombinant FGF22 thermal shift, SYPRO orange fluorescence; percent of sucrose octasulfate shift, DMSO zero;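 active = mean Tm shift, scaled 0 neutral to 100 positive control, at about 1.3% or above, every replicate too, limit read from the data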
Target sequence (Q9HCT0 whole entry, looked up): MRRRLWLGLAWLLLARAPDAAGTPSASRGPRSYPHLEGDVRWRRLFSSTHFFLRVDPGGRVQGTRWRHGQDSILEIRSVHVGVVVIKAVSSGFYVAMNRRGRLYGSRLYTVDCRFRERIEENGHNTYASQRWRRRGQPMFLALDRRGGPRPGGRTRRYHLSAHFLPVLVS
Active calls of the source: *; · = no result given; ! = a repeat was not active; [ ] = dose if it differs, or a comment.

SMILES	SIRT5 block	S100A4 inh HTS	E-sel inducer	miR-122 sensor	FGF22 binding
Nc1nc(COc2ccccc2)cs1	0.1	-6.0	·	-10.3	0.0
CS(=O)(=O)N1CCCCN2[C@@H](CO)[C@H](c3ccc(C#Cc4ccccn4)cc3)[C@@H]2C1	5.7	12.1	0.0	-3.1[16.7 µM]	0.0
COc1cc(C(Nc2ccccn2)c2c(NC(=O)c3ccco3)sc(C)c2C)cc(OC)c1OC (centres undefined)	-2.6	-9.6	·	11.1	43.8*
Cc1oc2ccc(NS(=O)(=O)c3ccccc3)cc2c1C(=O)Nc1ccccc1	20.7*	-4.5	·	·	0.0
O=C(/C=C/c1ccc(N2CCCCC2)c([N+](=O)[O-])c1)c1ccc(O)cc1	7.0	-6.3	-0.6	-4.6	43.1*
C[C@@H]1CN([C@@H](C)CO)C(=O)c2cc(NS(=O)(=O)c3cn(C)cn3)ccc2O[C@@H](C)CCCCO[C@H]1CN(C)Cc1ccc(C(=O)O)cc1	-4.2	14.0	0.1	·	0.2
Cc1ccc(C(=O)NCCSC2CCCCC2)cc1S(=O)(=O)Nc1ccccc1	-6.5	9.6	·	99.5*	0.1
COc1ccc(NC(=O)O[C@H](c2ccc(OC)c(O)c2)[C@@H](CCO)OC)cc1	-1.3	-3.3	·	·	-0.1
CCN1C(=O)C(CC(=O)Nc2ccc(F)cc2)N(CCc2ccc(OC)cc2)C1=S (centres undefined)	-0.2	7.8	·	·	44.0*
Cc1ccc(C(=O)Nc2ccccc2C(=O)O)cc1S(=O)(=O)Nc1ccccc1	1.2	-2.1	0.1	91.7*	·
CCCNC(=O)C[C@@H]1CC[C@@H]2[C@H](COc3ccc(NC(=O)Cc4cccs4)cc3C(=O)N2C)O1	·	·	0.0	-26.7[16.7 µM]	0.3
COc1ccc(S(=O)(=O)N(C)C[C@@H]2Oc3c(NS(=O)(=O)c4ccc(C)cc4)cccc3C(=O)N([C@H](C)CO)C[C@H]2C)cc1	0.3	3.0	-0.4	·	0.3
C[C@H](CO)N1C[C@H](C)[C@H](CN(C)C(=O)Nc2cccc3ccccc23)Oc2ncc(C#Cc3cccc(F)c3)cc2C1=O	9.3	-2.1	-0.1	-1.5[16.7 µM]	-0.7
Cc1ccc(S(=O)(=O)NC(Cc2ccccc2)C(=O)O)cc1 (centres undefined)	2.5	-1.3	·	·	0.1
C/C=C/c1ccc([C@H]2[C@@H](CO)N[C@@H]2CNC(=O)C2CCCCC2)cc1	-0.5	-0.3	0.8	·	·
CO/N=C/C(C#N)c1ncc(C(F)(F)F)cc1Cl (centres undefined)	0.4	-1.7	·	0.8	0.1
CCC(=O)Nc1ccc2c(c1)C(=O)N(C)C[C@H](OC)[C@@H](C)CN(C(=O)CN1CCOCC1)[C@H](C)CO2	·	·	-0.2	-21.2[16.7 µM]	·
COCC(=O)Nc1ccc2c(c1)[C@@H]1C[C@H](CC(=O)NCc3ccccc3OC)O[C@@H](CO)[C@@H]1O2	0.6	-18.8	0.2	6.3[16.7 µM]	0.0
N=C1C=CC(=C(c2ccc(N)cc2)c2ccc(N)cc2)C=C1	-1.4	5.5	38.9*	-14.6	-0.2
COC(=O)c1cn(C(=O)c2ccccc2Cl)c2ccccc12	26.0*	3.2	·	·	0.1
CCOC(=O)c1c(Nc2ccc(Cl)cc2)sc(/C=C2\C=Nc3ccccc32)c1O	·	2.7	0.3	106.8*!	-0.1
CCC(=O)N1CC2(CCN(C(C)=O)CC2)c2c([nH]c3cc(OC)ccc23)[C@@H]1CO	-1.9	-7.7	-0.2	·	0.0
COc1cccc(/C=C/C=O)c1	5.3	-49.8	·	·	0.7
CC(C)NC(=O)Nc1ccc2c(c1)C(=O)N([C@H](C)CO)C[C@@H](C)[C@@H](CN(C)C(=O)NC1CCCCC1)OCCCC[C@H](C)O2	2.0	-6.6	-0.2	-0.8[16.7 µM]	-0.3
COC(=O)C1=C(C)NC(=O)/C1=C\N(C)C	0.1	-7.1	38.7*	·	-0.1
SMILES	SIRT5 block	S100A4 inh HTS	E-sel inducer	miR-122 sensor	FGF22 binding
O=C1CC(N2CCSCC2)C(=O)N1c1cccc(Br)c1 (centres undefined)	-0.8	-3.0	43.1*	4.5	0.1
O=C(NCC(F)(F)F)[C@@H]1[C@@H](CO)[C@@H]2Cn3c(cccc3=O)[C@@H]2N1C(=O)C1CCCC1	2.9	4.3	0.5	-0.3[16.7 µM]	-0.4
COc1ccc(S(=O)(=O)N(C)C[C@H]2OCCCC[C@H](C)Oc3ccc(NS(=O)(=O)c4ccc(F)cc4)cc3C(=O)N([C@H](C)CO)C[C@H]2C)cc1	22.5*	22.8	0.6	-2.6[16.7 µM]	-0.1
COCC(=O)N1C[C@H](C)[C@@H](OC)CN(C)C(=O)c2ccc(NS(C)(=O)=O)cc2OC[C@@H]1C	-1.5	1.7	0.1	·	-0.4
Cc1cc(S(=O)(=O)NCc2ccccc2)ccc1OCC(=O)NCC1CCCO1 (centres undefined)	-9.1	0.0	-1.2	33.4	0.2
COc1cc(OC)c2c(-c3cccc(-c4cccc(C)c4)c3)cc(=O)oc2c1	-0.8	2.6	·	5.5	-0.2
O=C1OCC/C1=C1/NCCNC1=O	·	2.2	0.8	·	43.6*
O=C(NCC[C@@H]1CC[C@@H](NS(=O)(=O)c2cccc(F)c2)[C@@H](CO)O1)C1CCOCC1	38.0*	-1.1	-0.5	·	-0.2
CC(C)(C)C(=O)Nc1cc(S(=O)(=O)Nc2ccc(Cl)cc2)ccc1O	-6.4	3.1	·	166.5*	·
Cc1ccc(S(=O)(=O)N2CCCCC2)cc1NC(=O)CSc1nncn1-c1ccccc1	-2.4	-2.3	·	·	43.2*
Cc1cc(O)c(N)c(C)c1Cl	1.0	-7.5	·	·	43.1*
O=S(=O)(c1ccc(-c2ccccc2)cc1)N1CCN(Cc2cccc(OCCO)c2)CC1	·	-23.5	·	·	0.0
COc1ccc(CNS(=O)(=O)c2ccc(OC)cc2)cc1	·	·	·	2.7	·
COc1ccc(CNC(=O)C(c2ccco2)N(Cc2cccs2)C(=O)Cc2cccs2)cc1 (centres undefined)	·	·	·	42.4	·
COc1ccc(CN(C)C[C@H]2OCCCC[C@@H](C)Oc3ccc(NC(=O)NC4CCCCC4)cc3C(=O)N([C@H](C)CO)C[C@H]2C)cc1	18.7*	6.7	0.2	5.8[16.7 µM]	0.0
O=C(CN1CCOCC1)NCC[C@@H]1CC[C@H](NC(=O)Nc2ccc(F)cc2)[C@H](CO)O1	25.9*	12.9	-1.7	·	-0.5
